ChEMBL document CHEMBL4689842, “EUbOPEN Chemogenomics Library wave 1” (2021)

Tested on: HEK-293T
Test: Multiplex assay against HEK293T;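 on Population Tubulin-Different-Phenotype (%): share of the cells with healthy nuclei that show this phenotype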
Format: toxicity, cell-based
Settings: human
In short: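 Phenotypes for tubulin, mitochondrial mass and membrane permeability are expressed as per cents of healthy-nucleus cells. Cells were stained live at seeding with Hoechst33342, BioTracker Green Microtubule Cytoskeleton Dye, MitoTracker Red and Annexin V Alexa Fluor 680, then imaged after compound addition on a CQ1 microscope at 37°C and 5% CO2. Machine-learning gating in CellPathfinder separated Hoechst high-intensity objects from normal cells, divided normal cells by nuclear state (healthy, pyknosed, fragmented) and divided pyknosed cells into mitotic or apoptotic.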

[1] = 12 h, 1 µM, compound concentration 1 uM, replicate 1
[2] = 12 h, 1 µM, compound concentration 1 uM, replicate 2
[3] = 12 h, 10 µM, compound concentration 10 uM, replicate 1
[4] = 12 h, 10 µM, compound concentration 10 uM, replicate 2
[5] = 24 h, 1 µM, compound concentration 1 uM, replicate 1
[6] = 24 h, 1 µM, compound concentration 1 uM, replicate 2
[7] = 24 h, 10 µM, compound concentration 10 uM, replicate 1
[8] = 24 h, 10 µM, compound concentration 10 uM, replicate 2
[9] = 48 h, 1 µM, compound concentration 1 uM, replicate 1
[10] = 48 h, 1 µM, compound concentration 1 uM, replicate 2
[11] = 48 h, 10 µM, compound concentration 10 uM, replicate 1
[12] = 48 h, 10 µM, compound concentration 10 uM, replicate 2

Structure (SMILES): COc1cc(N2CCN(C)CC2)ccc1Nc1ncc2c(n1)N(C)c1ccccc1C(=O)N2C
- Population Apoptotic (%) [1]: 46%
- Population Fragmented Nuclei (%) [1]: 8%
- Population Healthy Nuclei (%) [1]: 45%
- Population Hoechst High Intensity Objects (%) [1]: 6%
- Population Membrane Permeable-Phenotype (%) [1]: 1%
- Population Mitochondria Different-Phenotype (%) [1]: 90%
- Population Mitotic Cells (%) [1]: 53%
- Population Normal (%) [1]: 93%
- Population Pyknosed Nuclei (%) [1]: 45%
- Population Tubulin-Different-Phenotype (%) [1]: 40%
- Total Cell Count [1]: 359
- Population Apoptotic (%) [2]: 18%
- Population Fragmented Nuclei (%) [2]: 3%
- Population Healthy Nuclei (%) [2]: 37%
- Population Hoechst High Intensity Objects (%) [2]: 3%
- Population Membrane Permeable-Phenotype (%) [2]: 6%
- Population Mitochondria Different-Phenotype (%) [2]: 42%
- Population Mitotic Cells (%) [2]: 82%
- Population Normal (%) [2]: 96%
- Population Pyknosed Nuclei (%) [2]: 58%
- Population Tubulin-Different-Phenotype (%) [2]: 23%
- Total Cell Count [2]: 176
- Population Apoptotic (%) [3]: 62%
- Population Fragmented Nuclei (%) [3]: 12%
- Population Healthy Nuclei (%) [3]: 17%
- Population Hoechst High Intensity Objects (%) [3]: 13%
- Population Membrane Permeable-Phenotype (%) [3]: 23%
- Population Mitochondria Different-Phenotype (%) [3]: 92%
- Population Mitotic Cells (%) [3]: 37%
- Population Normal (%) [3]: 86%
- Population Pyknosed Nuclei (%) [3]: 70%
- Population Tubulin-Different-Phenotype (%) [3]: 84%
- Total Cell Count [3]: 172
- Population Apoptotic (%) [4]: 58%
- Population Fragmented Nuclei (%) [4]: 8%
- Population Healthy Nuclei (%) [4]: 15%
- Population Hoechst High Intensity Objects (%) [4]: 6%
- Population Membrane Permeable-Phenotype (%) [4]: 7%
- Population Mitochondria Different-Phenotype (%) [4]: 96%
- Population Mitotic Cells (%) [4]: 41%
- Population Normal (%) [4]: 93%
- Population Pyknosed Nuclei (%) [4]: 76%
- Population Tubulin-Different-Phenotype (%) [4]: 100%
- Total Cell Count [4]: 190
- Population Apoptotic (%) [5]: 38%
- Population Fragmented Nuclei (%) [5]: 4%
- Population Healthy Nuclei (%) [5]: 58%
- Population Hoechst High Intensity Objects (%) [5]: 6%
- Population Membrane Permeable-Phenotype (%) [5]: 1%
- Population Mitochondria Different-Phenotype (%) [5]: 75%
- Population Mitotic Cells (%) [5]: 61%
- Population Normal (%) [5]: 93%
- Population Pyknosed Nuclei (%) [5]: 37%
- Population Tubulin-Different-Phenotype (%) [5]: 26%
- Total Cell Count [5]: 423
- Population Apoptotic (%) [6]: 9%
- Population Fragmented Nuclei (%) [6]: 5%
- Population Healthy Nuclei (%) [6]: 48%
- Population Hoechst High Intensity Objects (%) [6]: 2%
- Population Membrane Permeable-Phenotype (%) [6]: 7%
- Population Mitochondria Different-Phenotype (%) [6]: 40%
- Population Mitotic Cells (%) [6]: 90%
- Population Normal (%) [6]: 97%
- Population Pyknosed Nuclei (%) [6]: 45%
- Population Tubulin-Different-Phenotype (%) [6]: 22%
- Total Cell Count [6]: 225
- Population Apoptotic (%) [7]: 69%
- Population Fragmented Nuclei (%) [7]: 9%
- Population Healthy Nuclei (%) [7]: 19%
- Population Hoechst High Intensity Objects (%) [7]: 10%
- Population Membrane Permeable-Phenotype (%) [7]: 13%
- Population Mitochondria Different-Phenotype (%) [7]: 96%
- Population Mitotic Cells (%) [7]: 30%
- Population Normal (%) [7]: 89%
- Population Pyknosed Nuclei (%) [7]: 71%
- Population Tubulin-Different-Phenotype (%) [7]: 93%
- Total Cell Count [7]: 170
- Population Apoptotic (%) [8]: 76%
- Population Fragmented Nuclei (%) [8]: 7%
- Population Healthy Nuclei (%) [8]: 20%
- Population Hoechst High Intensity Objects (%) [8]: 5%
- Population Membrane Permeable-Phenotype (%) [8]: 2%
- Population Mitochondria Different-Phenotype (%) [8]: 94%
- Population Mitotic Cells (%) [8]: 23%
- Population Normal (%) [8]: 94%
- Population Pyknosed Nuclei (%) [8]: 72%
- Population Tubulin-Different-Phenotype (%) [8]: 97%
- Total Cell Count [8]: 195
- Population Apoptotic (%) [9]: 36%
- Population Fragmented Nuclei (%) [9]: 8%
- Population Healthy Nuclei (%) [9]: 71%
- Population Hoechst High Intensity Objects (%) [9]: 8%
- Population Membrane Permeable-Phenotype (%) [9]: 1%
- Population Mitochondria Different-Phenotype (%) [9]: 23%
- Population Mitotic Cells (%) [9]: 63%
- Population Normal (%) [9]: 91%
- Population Pyknosed Nuclei (%) [9]: 19%
- Population Tubulin-Different-Phenotype (%) [9]: 11%
- Total Cell Count [9]: 613
- Population Apoptotic (%) [10]: 18%
- Population Fragmented Nuclei (%) [10]: 6%
- Population Healthy Nuclei (%) [10]: 72%
- Population Hoechst High Intensity Objects (%) [10]: 2%
- Population Membrane Permeable-Phenotype (%) [10]: 6%
- Population Mitochondria Different-Phenotype (%) [10]: 7%
- Population Mitotic Cells (%) [10]: 81%
- Population Normal (%) [10]: 97%
- Population Pyknosed Nuclei (%) [10]: 20%
- Population Tubulin-Different-Phenotype (%) [10]: 16%
- Total Cell Count [10]: 357
- Population Apoptotic (%) [11]: 69%
- Population Fragmented Nuclei (%) [11]: 16%
- Population Healthy Nuclei (%) [11]: 33%
- Population Hoechst High Intensity Objects (%) [11]: 15%
- Population Membrane Permeable-Phenotype (%) [11]: 3%
- Population Mitochondria Different-Phenotype (%) [11]: 100%
- Population Mitotic Cells (%) [11]: 30%
- Population Normal (%) [11]: 84%
- Population Pyknosed Nuclei (%) [11]: 49%
- Population Tubulin-Different-Phenotype (%) [11]: 91%
- Total Cell Count [11]: 210
- Population Apoptotic (%) [12]: 70%
- Population Fragmented Nuclei (%) [12]: 11%
- Population Healthy Nuclei (%) [12]: 28%
- Population Hoechst High Intensity Objects (%) [12]: 10%
- Population Membrane Permeable-Phenotype (%) [12]: 1%
- Population Mitochondria Different-Phenotype (%) [12]: 96%
- Population Mitotic Cells (%) [12]: 29%
- Population Normal (%) [12]: 89%
- Population Pyknosed Nuclei (%) [12]: 59%
- Population Tubulin-Different-Phenotype (%) [12]: 94%
- Total Cell Count [12]: 211
